# Assay outcomes deposited in PubChem BioAssay by several laboratories.
# RGS16-Gao – modulates binding between human RGS16 and Galphao; O15492+P09471; bead-based flow cytometry RGS16-Galphao binding, fluorescence; actives lie on both sides; binding response (% of control), % at 10 µM; actives 0.38% (n = 220,000);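 also: Galphao activated by GDP with aluminum fluoride before binding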
# RGS4-Gao reg – human RGS4-Galphao interaction regulation; Multiplexed bead flow cytometry, RGS4-Galphao binding; actives lie on both sides; actives 0.33% (n = 220,000); P09471; binding response (% of control), % at 10 µM; AID 1415; in the data active = binding response below about 49% or above about 150%; inactive = in between;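 also: fluorescent Galphao activated with aluminum fluoride binding bead-coupled RGS4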
# Target sequence (P09471 whole entry, looked up): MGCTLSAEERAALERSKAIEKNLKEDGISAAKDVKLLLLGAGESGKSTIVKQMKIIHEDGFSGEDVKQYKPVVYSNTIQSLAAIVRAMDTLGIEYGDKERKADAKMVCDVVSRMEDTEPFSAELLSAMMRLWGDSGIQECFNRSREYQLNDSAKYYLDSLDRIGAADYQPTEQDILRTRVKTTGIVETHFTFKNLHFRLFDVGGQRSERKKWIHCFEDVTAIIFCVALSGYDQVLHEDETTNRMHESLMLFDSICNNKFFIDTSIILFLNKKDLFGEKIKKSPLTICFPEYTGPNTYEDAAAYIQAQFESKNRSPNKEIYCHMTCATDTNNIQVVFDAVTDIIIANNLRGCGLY
# RGS8-Gao – human RGS8-Galphao interaction regulation. actives 0.34% (n = 220,000). AID 1423. multiplexed bead flow cytometry, RGS8-Galphao binding; actives lie on both sides. P09471. response (percent of control binding), % at 10 µM; in the data active = response below about 60% or above about 140%; inactive = in between;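 also: Galphao activated as the GDP aluminium fluoride complex binding bead-coupled RGS8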
# Calb biofilm kill – mixtures killing C. albicans biofilm; actives 0.02% (n = 120,000); AID 1242; inhibition, % at 7.6 µM; C. albicans biofilm persisters + clotrimazole, fluorescence viability; primary screen in compound mixtures of four per well;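 also: compounds exposed to preformed 24 h biofilms for 48 h; 0% = untreated biofilm control and 100% = clotrimazole plus chlorhexidine kill blank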
#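 System: C. albicans CAF4-2 wild-type biofilms; Medium: RPMI/MOPS medium, pH 7.0; Reagent: Clotrimazole, 50 µg/mL; Times: biofilm formation 24 h, compound exposure 48 h, 37 °C; Detection: 2-h Alamar Blue fluorescence, 535/590 nm excitation/emission; Evaluation: percent inhibition of biofilm viability.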
# RGS7-Gao reg – modulates binding of RGS7 to human Galphao; P09471; Multiplexed bead flow cytometry; actives lie on both sides; binding response (% of control), % at 10 µM; actives 0.35% (n = 220,000); AID 1439; in the data active = binding response below about 49% or above about 150%; inconclusive = no clear call, values can overlap the other calls; inactive = in between;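 also: fluorescent Galphao held in activated GDP-AlF4 state binding bead-coupled RGS7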
# RGS-Gao – modulates binding between human RGS4 and Galphao | shares compounds with RGS16-Gao | multiplexed bead flow cytometry, RGS–Galpha-o binding | RGS4–Galpha-o binding response, % at 10 µM | actives 99% (n = 1,600) | AID 1504;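 also: fluorescently labeled Galpha-o bound to GDP with aluminium fluoride binding biotinylated RGS beads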
# Avidin counter – biotin-avidin bead binding disruption counter-screen; 1,700 tested, under 10 active; inhibition, % at 10 µM; streptavidin beads, fluorescein-biotin binding, flow cytometry; shares compounds with RGS16-Gao;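 active = inhibition above 50%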;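 also: median green fluorescence of gated singlet beads compared with DMSO control wells; 0% = DMSO wells and 100% = complete loss of bead fluorescence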
# RGS8-Gao single – confirmation of regulators of human RGS8-Galphao interaction. shares compounds with RGS16-Gao. bead-based flow cytometry RGS8-Galphao binding, fluorescence; actives lie on both sides. binding response (% of control), % at 10 µM. actives 3% (n = 1,700). AID 1836; in the data active = binding response below about 72% or above about 130%; inactive = in between;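 also: Galphao activated as GDP AlF4 complex before binding bead RGS8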
# RGS7-Gao confirm – RGS7-Galphao interaction regulation, single point confirmation. shares compounds with RGS16-Gao. bead-based flow cytometry RGS7-Galphao binding; actives lie on both sides. response (percent of control binding), % at 10 µM. actives 7.8% (n = 1,700). AID 1837; in the data active = response below about 75% or above about 130%; inactive = in between;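 also: fluorescent Galphao activated with GDP and aluminum fluoride binding bead-coupled RGS7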
# RGS16-Gao conf – confirmation of regulators of human RGS16-Galphao interaction | shares compounds with RGS16-Gao | bead-based flow cytometry, RGS16-Galphao binding; actives lie on both sides | response (% of control binding), % at 10 µM | actives 4% (n = 1,700); in the data active = response below about 74% or above about 130%; inactive = in between;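 also: Galphao activated as the GDP aluminium fluoride complex binding bead-coupled RGS16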
# RGS4-Gao confirm – RGS4-Galphao interaction regulation, single point confirmation | shares compounds with RGS16-Gao | RGS4-Galphao binding, multiplexed bead flow cytometry; actives lie on both sides | binding response (% of control), % at 10 µM | actives 4% (n = 1,700) | AID 1840; in the data active = binding response below about 74% or above about 130%; inactive = in between
# RGS19-Gao single – confirmation of regulators of human RGS19-Galphao interaction | shares compounds with RGS16-Gao | bead-based flow cytometry RGS19-Galphao binding; actives lie on both sides | response (percent of control binding), % at 10 µM | actives 5% (n = 1,700); in the data active = response below about 50% or above about 160%; inactive = in between;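 also: 100% = no compound control and 0% = blank background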
# Target sequence (P09471 whole entry, looked up): as above
# Target sequence (P49795 whole entry, looked up): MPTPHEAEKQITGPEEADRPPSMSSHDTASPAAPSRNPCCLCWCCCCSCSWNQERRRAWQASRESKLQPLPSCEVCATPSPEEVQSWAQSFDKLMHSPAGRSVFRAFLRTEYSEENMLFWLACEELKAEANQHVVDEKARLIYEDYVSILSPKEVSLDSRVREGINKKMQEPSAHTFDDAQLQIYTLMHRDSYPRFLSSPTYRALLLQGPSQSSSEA
# Starred values were filed as active, the others as inactive; i = inactive; ? = inconclusive; · = no result shown; [ ] = dose if it differs, or a comment. This is a sample that favours compounds with a hit; in the whole collection about 0.74% have one here. Unless noted, no rule for the calls is given here.
SMILES,RGS16-Gao,RGS4-Gao reg,RGS8-Gao,Calb biofilm kill,RGS7-Gao reg,RGS-Gao,Avidin counter,RGS8-Gao single,RGS7-Gao confirm,RGS16-Gao conf,RGS4-Gao confirm,RGS19-Gao single
Cc1c(Br)c([N+](=O)[O-])nn1CC(=O)NCCc1c[nH]c2ccccc12,101,104,101,13,100,·,·,·,·,·,·,·
CCOC(=O)c1sc(Nc2nc3cc4c(cc3s2)OCO4)cc1C,938*[activator],583*[activator],171*[activator],17,666*[activator],·,2,92,69*,80,80,48*
COCCNC(=O)c1cc2nc3c(c(C(F)(F)F)n2n1)CCc1ccccc1-3,102,103,101,-5,102,·,·,·,·,·,·,·
CC(NC(=O)c1ccc2c(c1)OCO2)C(c1cccs1)N1CCN(c2ccccc2)CC1 (stereo not drawn),101,99,99,15,?,·,·,·,·,·,·,·
COc1ccc(NC(=O)CSc2nnc(CNC(=O)COc3ccc(Cl)cc3)o2)c(OC)c1,104,105,104,·,106,·,·,·,·,·,·,·
NS(=O)(=O)c1cccc(NC(=O)Cc2ccc(Cl)c(Cl)c2)c1,150,156*[activator],148*[activator],9,167*[activator],·,1,101,97,101,100,87
O=C(OC(C(=O)NCc1ccco1)c1ccc(Cl)cc1)c1cccs1 (stereo not drawn),101,104,100,15,?,·,·,·,·,·,·,·
O=[N+]([O-])c1ccc2c(c1)N([O-])C1(CCCCC1)[N+]2=O,32,91,35*,12,?,91*,·,·,·,·,·,·
O=c1[nH]c(=O)n(Cc2ccccc2)c2c1C(C(F)(F)F)(C(F)(F)F)N=C(c1ccco1)N2,42,49*,56*,·,45*,·,-1,101,101,101,100,98
Cn1cccc1/C=C1\SC(=S)N(NC(=O)c2ccccc2O)C1=O,91,99,101,11,?,·,·,·,·,·,·,·
CN(C)CCNC(=O)/C(=C/c1ccc(-c2ccc(Cl)cc2)o1)NC(=O)c1ccccc1,133,183*[activator],163*[activator],21,186*[activator],·,0,103,97,100,99,89
O=C(Nc1ccc(Cl)c(Cl)c1)OCCNC(=O)c1ccncc1,104,96,81,0,?,·,0,103,106,105,104,92
CC(Sc1ncnc2ccccc12)C(=O)Nc1ccc2c(c1)OCO2 (stereo not drawn),·,·,·,·,·,·,1,103,92,106,97,103
COc1ccc(S(=O)(=O)N2C(=O)/C(=C3\SC(N)=NC3=O)c3ccccc32)cc1,98,93,100,10,?,·,·,·,·,·,·,·
O=C(Cn1c2ccccc2c(=O)c2ccccc21)N/N=C/c1ccc(N2CCCC2)c([N+](=O)[O-])c1,97,91,98,11,90,·,·,·,·,·,·,·
O=c1c(-c2ccccc2)c1-c1ccccc1,99,100,98,·,103,·,·,·,·,·,·,·
COc1ccc(CNc2nc3ccccc3n2C)c(O)c1,102,98,103,19,?,·,·,·,·,·,·,·
CC1(C)CCC(C)(C)NC(=S)N1,15*,99,80,-5,98,99*,-1,86,71*,84,82,84
Cc1cc(C)nc(/N=C2\NC(=O)CC3C(=O)NCCN23)n1 (stereo not drawn),10*,21*,13*,·,12*,·,0,105,95,101,102,79
COc1cccc(N/C=C/C(=O)c2ccc(Cl)cc2)c1,66,89,82,6,95,·,·,·,·,·,·,·
CC(C)n1c(NCCO)nc2ccccc21,49,49*,57*,10,37*,·,3,104,96,100,100,98
Cc1cccc(N2C(=O)CS/C2=N\NC(=O)c2ccc(Br)cc2)c1C,112,103,106,8,106,·,·,·,·,·,·,·
CCCOC(=O)c1ccc(Cl)c(NC(=O)c2cccnc2)c1,106,99,102,16,101,·,·,·,·,·,·,·
COc1ccc(N/C=C/C(=O)c2ccc(Cl)cc2)cc1,61,128,60*,2,125,128*,-1,99,102,104,102,100
Cc1ccc(C)n1Cc1ccc(C(=O)O)cc1,76,89,68,·,49*,89*,·,·,·,·,·,·
SMILES,RGS16-Gao,RGS4-Gao reg,RGS8-Gao,Calb biofilm kill,RGS7-Gao reg,RGS-Gao,Avidin counter,RGS8-Gao single,RGS7-Gao confirm,RGS16-Gao conf,RGS4-Gao confirm,RGS19-Gao single
CC(=O)C12C3C4C(C5C1C3C5(Br)C41OCCO1)C21OCCO1 (stereo not drawn),22*,93,86,13,90,93*,-2,112,117,112,113,99
CCN=C1SC(CC(N)=O)C(=O)N1CC (stereo not drawn),100,104,101,13,103,·,·,·,·,·,·,·
O=C1NC(c2ccccc2)=C(c2ccccc2)C1=O,252,116,140*[activator],4,109,116*,2,105,111,110,110,96
CCCCn1nnc(NC(=O)c2cc3ccccc3o2)n1,426,134,148*[activator],·,127,134*,1,110,119,111,115,106
N/C(=N\OC(=O)c1ccco1)c1ccc(Cl)cc1,102,109,101,27,164*[activator],109*,0,103,104,102,101,103
C/C(=N\NC(=O)Cc1cccn1C)c1ccc2ccccc2c1,53,68,36*,·,36*,68*,1,102,101,103,103,126
c1ccc(Oc2cc(-c3ccccc3)nc(-c3ccccc3)n2)cc1,19*,27*,39*,19,18*,·,0,97,97,95,97,105
COC1=C/C(=C/c2c(N)n3cc(C)sc3nc2=O)C=CC1=O,131,136,104,11,134,·,·,·,·,·,·,·
CCOc1ncccc1C(=O)OCc1nnc(-c2ccccc2)o1,·,·,·,·,·,·,-1,100,100,100,99,118
